Experiments:
[1] = molecular target: T1, Cholinesterase (Homo sapiens, UniProt P06276); assay: Inhibition of recombinant BuChE (unknown origin) using BTCI as substrate at 20 uM preincubated for 30 mins followed by substrate addition by TECAN multiplate reader analysis relative to control
In short: (§1)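 Ellman method as for AChE, using butyrylcholinesterase with BTCI as substrate. Enzyme and compound preincubated 30 min at 37 °C in a CO2 incubator, then DTNB and BTCI added; absorbance read at 417 nm. Screening at 20 μM as % inhibition; IC50 for compounds exceeding 50% inhibition at 20 μM. Triplicate.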

[2] = molecular target: T2, Amine oxidase [flavin-containing] B (Homo sapiens, UniProt P27338); assay: Inhibition of recombinant MAO-B (unknown origin) at 20 uM preincubated for 30 mins followed substrate addition by Amplex Red reagent based fluorescence analysis relative to control
T2 sequence (P27338 whole entry): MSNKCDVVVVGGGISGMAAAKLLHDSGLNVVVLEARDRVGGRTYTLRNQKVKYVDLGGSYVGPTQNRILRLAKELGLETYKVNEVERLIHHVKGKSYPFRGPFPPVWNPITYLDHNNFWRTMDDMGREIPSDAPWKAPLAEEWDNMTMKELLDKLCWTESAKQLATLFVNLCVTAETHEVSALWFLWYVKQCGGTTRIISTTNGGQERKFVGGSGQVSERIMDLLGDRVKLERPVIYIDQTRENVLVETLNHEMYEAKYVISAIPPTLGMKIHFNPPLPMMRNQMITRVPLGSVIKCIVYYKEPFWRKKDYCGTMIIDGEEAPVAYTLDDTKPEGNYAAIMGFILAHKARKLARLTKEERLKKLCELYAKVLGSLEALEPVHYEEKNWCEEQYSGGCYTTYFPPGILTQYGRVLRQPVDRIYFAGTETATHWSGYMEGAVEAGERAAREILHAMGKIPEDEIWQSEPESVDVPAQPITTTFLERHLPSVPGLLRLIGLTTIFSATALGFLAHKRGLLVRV
In short: (§2)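 Recombinant MAO enzyme preincubated with compound 30 min at 37 °C; substrate, HRP and Amplex Red working solution then added; H2O2 formation read at 37 °C by fluorescence, ex 545/em 590 nm. Screening at 20 μM as % inhibition versus control; IC50 only for compounds above 50% inhibition at 20 μM; triplicate (n = 3).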

[3] = molecular target: T3, Amine oxidase [flavin-containing] A (Homo sapiens, UniProt P21397); assay: Inhibition of recombinant MAO-A (unknown origin) at 20 uM preincubated for 30 mins followed substrate addition by Amplex Red reagent based fluorescence analysis relative to control; in short: as §2
T3 sequence (P21397 whole entry): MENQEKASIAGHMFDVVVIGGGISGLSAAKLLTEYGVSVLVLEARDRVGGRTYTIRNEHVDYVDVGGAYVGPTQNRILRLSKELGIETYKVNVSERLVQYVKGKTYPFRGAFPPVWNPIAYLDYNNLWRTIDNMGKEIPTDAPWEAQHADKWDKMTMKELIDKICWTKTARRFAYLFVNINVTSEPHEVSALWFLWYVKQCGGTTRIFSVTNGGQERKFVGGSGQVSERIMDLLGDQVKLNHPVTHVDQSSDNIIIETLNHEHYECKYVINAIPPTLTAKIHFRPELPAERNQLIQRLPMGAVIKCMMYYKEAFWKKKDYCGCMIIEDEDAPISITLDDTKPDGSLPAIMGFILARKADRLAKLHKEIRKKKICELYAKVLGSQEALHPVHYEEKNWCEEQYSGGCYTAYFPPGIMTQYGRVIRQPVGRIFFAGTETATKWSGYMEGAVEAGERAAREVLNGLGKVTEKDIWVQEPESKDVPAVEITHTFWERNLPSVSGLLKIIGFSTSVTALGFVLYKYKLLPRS

[4] = molecular target: Amyloid-beta precursor protein (Homo sapiens) (UniProt P05067); assay: Inhibition of self-induced amyloid beta (1 to 42 residues) (unknown origin) aggregation at 20 uM incubated at 48 hrs by fluorimetry-based thioflavin T assay
Amyloid-beta precursor protein (Homo sapiens), sequence (P05067 whole entry, the tested form may be a part): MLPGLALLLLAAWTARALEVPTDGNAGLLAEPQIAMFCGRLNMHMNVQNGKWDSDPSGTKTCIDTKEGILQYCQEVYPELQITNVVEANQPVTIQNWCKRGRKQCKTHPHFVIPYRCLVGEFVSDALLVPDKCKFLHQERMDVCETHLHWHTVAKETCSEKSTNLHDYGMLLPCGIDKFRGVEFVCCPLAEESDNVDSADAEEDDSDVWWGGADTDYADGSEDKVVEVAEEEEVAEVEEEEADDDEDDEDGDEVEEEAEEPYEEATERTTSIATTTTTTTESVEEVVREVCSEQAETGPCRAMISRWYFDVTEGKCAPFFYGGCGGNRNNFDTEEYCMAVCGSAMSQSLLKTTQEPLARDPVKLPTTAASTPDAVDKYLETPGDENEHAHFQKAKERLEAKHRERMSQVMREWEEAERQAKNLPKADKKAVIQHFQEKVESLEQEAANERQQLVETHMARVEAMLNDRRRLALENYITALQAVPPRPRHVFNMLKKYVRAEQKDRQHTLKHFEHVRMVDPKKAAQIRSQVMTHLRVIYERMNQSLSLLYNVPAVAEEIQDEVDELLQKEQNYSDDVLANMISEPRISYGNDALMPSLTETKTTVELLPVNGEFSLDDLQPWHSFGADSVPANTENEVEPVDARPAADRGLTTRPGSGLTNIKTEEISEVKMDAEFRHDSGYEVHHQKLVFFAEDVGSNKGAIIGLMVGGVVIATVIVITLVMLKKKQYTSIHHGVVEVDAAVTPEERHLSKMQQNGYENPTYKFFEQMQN
In short: (§3)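 Aβ1-42 pretreated with HFIP (1 mg mL−1) and dried, then incubated with compound (20 μM) at 37 °C for 24 h; an aliquot transferred and incubated further to 48 h. Glycine–NaOH buffer pH 8.0 with 5 μM ThT added; fluorescence read at 440–485 nm. % inhibition calculated against the Aβ-only control taken as 0%.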

[5] = molecular target: Amyloid-beta precursor protein (Homo sapiens) (UniProt P05067); assay: Inhibition of self-induced amyloid beta (1 to 42 residues) (unknown origin) aggregation at 20 uM incubated at 24 hrs by fluorimetry-based thioflavin T assay; in short: as §3
[6] = molecular target: T1, Cholinesterase; assay: Inhibition of recombinant BuChE (unknown origin) using BTCI as substrate preincubated for 30 mins followed by substrate addition by TECAN multiplate reader analysis; in short: as §1

T1 sequence (P06276 whole entry): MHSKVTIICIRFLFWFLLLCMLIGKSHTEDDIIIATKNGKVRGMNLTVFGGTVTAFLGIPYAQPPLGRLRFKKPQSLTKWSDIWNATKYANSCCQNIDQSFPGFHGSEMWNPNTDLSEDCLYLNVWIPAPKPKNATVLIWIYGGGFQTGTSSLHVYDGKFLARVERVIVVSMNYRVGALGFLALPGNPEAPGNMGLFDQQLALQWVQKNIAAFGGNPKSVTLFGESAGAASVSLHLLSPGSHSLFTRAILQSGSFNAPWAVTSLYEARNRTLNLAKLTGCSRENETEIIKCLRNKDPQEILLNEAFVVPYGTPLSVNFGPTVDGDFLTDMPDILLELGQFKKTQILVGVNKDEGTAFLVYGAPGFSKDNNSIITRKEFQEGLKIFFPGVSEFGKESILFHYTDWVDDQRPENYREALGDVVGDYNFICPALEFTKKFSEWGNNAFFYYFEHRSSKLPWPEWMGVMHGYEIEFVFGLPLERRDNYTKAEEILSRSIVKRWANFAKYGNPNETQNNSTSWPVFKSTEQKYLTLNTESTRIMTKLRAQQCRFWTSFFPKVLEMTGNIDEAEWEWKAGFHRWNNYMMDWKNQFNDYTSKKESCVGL

Compound	inhibition [1] [%]	inhibition at 20 µM [2] [%]	inhibition at 20 µM [3] [%]	inhibition [4] [%]	inhibition [5] [%]	IC50 [6] [µM]
C#CCCCOc1c(CN2CCN(c3ccccc3)CC2)cc(-c2cc(=O)c3ccccc3o2)cc1OC	1.69	13.1	2.6	–	–	–
C#CCCCOc1c(CN2CCCCC2)cc(-c2cc(=O)c3ccccc3o2)cc1OCC	3.36	15.6	–	–	–	–
C#CCCCOc1c(CN2CCCCC2)cc(-c2cc(=O)c3ccccc3o2)cc1OC	21.6	15.6	0.75	–	–	–
C#CCOc1c(CN2CCOCC2)cc(-c2cc(=O)c3ccccc3o2)cc1CN1CCOCC1	9.03	36.5	–	23.3	14.4	–
C#CCOc1ccc(-c2cc(=O)c3ccccc3o2)cc1CN1CCOCC1	4.21	28.1	–	11.6	9	–
C#CCCOc1c(CN2CCN(c3ccccc3)CC2)cc(-c2cc(=O)c3ccccc3o2)cc1OC	1.63	35.4	9.14	–	–	–
C#CCCOc1c(CN2CCOCC2)cc(-c2cc(=O)c3ccccc3o2)cc1OC	3.11	26.6	7.98	–	–	–
C#CCCCOc1c(CN2CCOCC2)cc(-c2cc(=O)c3ccccc3o2)cc1OC	3.35	18.8	–	–	–	–
C#CCCCOc1c(CN2CCc3ccccc3C2)cc(-c2cc(=O)c3ccccc3o2)cc1OC	51.5	19.8	11.3	–	–	18.9
C#CCOc1c(CN2CCOCC2)cc(-c2cc(=O)c3ccccc3o2)cc1OC	1.17	15.1	–	40.4	36.1	–
